Measured values reported in ChEMBL document CHEMBL3588746, “Using click chemistry toward novel 1,2,3-triazole-linked dopamine D3 receptor ligands” (Bioorg Med Chem, 2015).

Columns and labels:
[1] = molecular target: D(2) dopamine receptor (Homo sapiens, UniProt P14416); experiment: Displacement of [3H]-N-methylspiperone from human dopamine D2 receptor expressed in HEK293 cell membranes after 1 hr by liquid scintillation counting analysis
[2] = molecular target: D(3) dopamine receptor (Homo sapiens, UniProt P35462); experiment: Displacement of [3H]-N-methylspiperone from human dopamine D3 receptor expressed in HEK293 cell membranes after 1 hr by liquid scintillation counting analysis
[3] = molecular target: T1, D(4) dopamine receptor (Homo sapiens, UniProt P21917); experiment: Displacement of [3H]-N-methylspiperone from human dopamine D4 receptor expressed in HEK293 cell membranes after 1 hr by liquid scintillation counting analysis
T1 sequence (P21917 whole entry): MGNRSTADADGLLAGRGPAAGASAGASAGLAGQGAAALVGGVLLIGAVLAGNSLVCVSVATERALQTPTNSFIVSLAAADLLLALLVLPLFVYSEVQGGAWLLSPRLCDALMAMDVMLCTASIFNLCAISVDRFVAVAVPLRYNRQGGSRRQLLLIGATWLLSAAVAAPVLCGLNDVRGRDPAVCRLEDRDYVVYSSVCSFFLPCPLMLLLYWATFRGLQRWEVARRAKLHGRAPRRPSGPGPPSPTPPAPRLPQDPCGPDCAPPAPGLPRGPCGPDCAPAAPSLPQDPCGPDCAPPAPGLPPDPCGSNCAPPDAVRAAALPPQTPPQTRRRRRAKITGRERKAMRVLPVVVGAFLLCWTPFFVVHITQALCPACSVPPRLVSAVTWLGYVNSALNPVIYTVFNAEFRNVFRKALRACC

[4] = species: Homo sapiens; experiment: Selectivity ratio of Ki for human dopamine D2 receptor to Ki for human dopamine D3 receptor
Procedure, shortened: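 Ki values from [3H]N-methylspiperone (0.4 nM) competition in membranes from HEK293 cells stably expressing human D2R or D3R, 10 μg protein per tube. Incubated 1 h at room temperature in triplicate, with 10 μM butaclamol defining nonspecific binding. […] Ratio is D2R Ki divided by D3R Ki.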

[5] = Metabolic stability in mouse liver microsomes assessed as compound remaining at 1 uM after 60 mins by LC/MS/MS analysis in presence of NADPH regenerating system; type: ADME; conditions: read-out: Stability
[6] = Metabolic stability in mouse liver microsomes assessed as compound remaining at 1 uM after 30 mins by LC/MS/MS analysis in presence of NADPH regenerating system; type: ADME; conditions: read-out: Stability
Procedure, shortened: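 Mouse liver microsomes at 0.2 mg/mL with compound at 1 μM final, in 100 mM potassium phosphate pH 7.4. Reaction started by adding microsomes, triplicate. Sampled at 0, 30 and 60 min and quenched with ice-cold acetonitrile plus internal standard. Percent parent remaining measured by LC/MS/MS. Controls lacking NADPH were run; testosterone served as positive control.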

D(2) dopamine receptor, sequence (P14416 whole entry): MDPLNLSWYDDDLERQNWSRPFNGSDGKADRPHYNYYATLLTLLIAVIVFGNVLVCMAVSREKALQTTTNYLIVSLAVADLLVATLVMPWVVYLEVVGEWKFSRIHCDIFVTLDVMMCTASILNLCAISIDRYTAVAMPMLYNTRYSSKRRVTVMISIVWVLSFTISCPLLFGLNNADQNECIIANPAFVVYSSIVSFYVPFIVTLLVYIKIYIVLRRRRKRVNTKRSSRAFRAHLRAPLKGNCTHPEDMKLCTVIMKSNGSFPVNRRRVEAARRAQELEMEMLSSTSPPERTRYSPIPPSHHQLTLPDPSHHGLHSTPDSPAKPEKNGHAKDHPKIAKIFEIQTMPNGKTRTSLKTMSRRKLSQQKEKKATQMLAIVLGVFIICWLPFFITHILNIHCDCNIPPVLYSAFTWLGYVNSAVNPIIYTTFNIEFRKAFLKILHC
D(3) dopamine receptor, sequence (P35462 whole entry): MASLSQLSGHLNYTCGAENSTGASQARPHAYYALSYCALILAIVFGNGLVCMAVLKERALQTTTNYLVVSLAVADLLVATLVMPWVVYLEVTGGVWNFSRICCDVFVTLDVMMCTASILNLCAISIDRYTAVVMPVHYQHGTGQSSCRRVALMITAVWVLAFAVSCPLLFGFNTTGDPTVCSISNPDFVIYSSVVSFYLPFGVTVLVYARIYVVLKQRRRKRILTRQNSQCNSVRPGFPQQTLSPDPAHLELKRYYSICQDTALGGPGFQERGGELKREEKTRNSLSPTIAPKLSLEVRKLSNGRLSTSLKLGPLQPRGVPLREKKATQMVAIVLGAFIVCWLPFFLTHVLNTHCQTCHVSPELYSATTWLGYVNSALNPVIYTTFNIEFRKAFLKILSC

| Ki [1] [nM] | Ki [2] [nM] | Ki [3] [nM] | Ratio Ki [4] | remaining at 1 h, 1 µM [5] [%] | remaining at 0.5 h, 1 µM [6] [%] | Structure (SMILES) |
| --- | --- | --- | --- | --- | --- | --- |
| 50.1 | 5.55 | 588 | 9 | – | – | COc1ccccc1N1CCN(CCCCn2cc(-c3ccc4c(c3)Cc3ccccc3-4)nn2)CC1 |
| 424 | 68.2 | > 3000 | 6.2 | – | – | COc1ccccc1N1CCN(CC(O)CCn2cc(-c3ccc4ncccc4c3)nn2)CC1 (racemic) |
| 53.9 | 1.35 | > 1000 | 40 | – | – | Clc1cccc(N2CCN(CCCCn3cc(-c4ccc5ncccc5c4)nn3)CC2)c1Cl |
| 42.5 | 6.73 | 269 | 6.3 | – | – | COc1ccccc1N1CCN(CCCCn2cc(-c3ccc4ncccc4c3)nn2)CC1 |
| 424 | 5.05 | 4450 | 84 | – | – | Clc1cccc(N2CCN(CCCCc3cn(-c4ccc5c(c4)Cc4ccccc4-5)nn3)CC2)c1Cl |
| 1020 | 493 | > 3000 | 2.1 | – | – | COc1ccccc1-c1cn(CCC(O)CN2CCN(c3ccccc3OC)CC2)nn1 (racemic) |
| 83.4 | 13.1 | > 1000 | 6.4 | – | – | COc1ccccc1N1CCN(CCCCc2cn(-c3cccc4ncccc34)nn2)CC1 |
| 137 | 22.9 | 480 | 6 | – | – | COc1ccccc1N1CCN(CCCCn2cc(-c3ccccc3)nn2)CC1 |
| 69 | 5.88 | 425 | 12 | – | – | COc1ccccc1N1CCN(CCCCn2cc(-c3ccc(-c4ccccc4)cc3)nn2)CC1 |
| 2590 | 8.32 | > 10000 | 311 | – | – | Clc1cccc(N2CCN(CCCCn3cc(-c4ccc(-c5ccccc5)cc4)nn3)CC2)c1Cl |
| 819 | 30.5 | > 2000 | 27 | – | – | COc1ccccc1N1CCN(CC(O)CCn2cc(-c3ccc(-c4ccccc4)cc3)nn2)CC1 (racemic) |
| 43.7 | 5.48 | 222 | 8 | – | – | COc1ccccc1N1CCN(CCCCn2cc(-c3ccc4[nH]ccc4c3)nn2)CC1 |
| 57.2 | 1.59 | 329 | 36 | – | – | COc1ccccc1N1CCN(CCCCc2cn(-c3ccc4c(c3)Cc3ccccc3-4)nn2)CC1 |
| 23.3 | 11.1 | 232 | 2.1 | – | – | COc1ccccc1N1CCN(CCCCn2cc(-c3ccc4ccccc4c3)nn2)CC1 |
| 963 | 5.85 | – | 165 | 35 | 45 | OC(CCn1cc(-c2ccc3[nH]ccc3c2)nn1)CN1CCN(c2cccc(Cl)c2Cl)CC1 (racemic) |
| 56.1 | 1.47 | > 2000 | 38 | – | – | Clc1cccc(N2CCN(CCCCn3cc(-c4ccc5[nH]ccc5c4)nn3)CC2)c1Cl |
| 607 | 18.5 | > 1000 | 33 | – | – | COc1ccccc1N1CCN(CC(O)CCn2cc(-c3ccc4c(c3)Cc3ccccc3-4)nn2)CC1 (racemic) |
| 18800 | 25.2 | > 20000 | 745 | – | – | OC(CCn1cc(-c2ccc3ccccc3c2)nn1)CN1CCN(c2cccc(Cl)c2Cl)CC1 (racemic) |
| 80.8 | 3.8 | > 2000 | 21 | – | – | Clc1cccc(N2CCN(CCCCc3cn(-c4ccc5ccccc5c4)nn3)CC2)c1Cl |
| 31.5 | 2.93 | 299 | 11 | – | – | COc1ccccc1N1CCN(CCCCc2cn(-c3ccc4ccccc4c3)nn2)CC1 |
| 51.8 | 3.1 | 353 | 17 | – | – | COc1ccccc1N1CCN(CCCCc2cn(-c3ccc4[nH]ccc4c3)nn2)CC1 |
| 885 | 14 | > 20000 | 63 | – | – | Clc1cccc(N2CCN(CCCCn3cc(-c4ccc5c(c4)Cc4ccccc4-5)nn3)CC2)c1Cl |
| 244 | 18 | – | 14 | 26 | – | OC(CCn1cc(-c2cnc3ccccc3c2)nn1)CN1CCN(c2cccc(Cl)c2Cl)CC1 (racemic) |
| 46.6 | 1 | 510 | 47 | – | – | Clc1cccc(N2CCN(CCCCc3cn(-c4ccc5[nH]ccc5c4)nn3)CC2)c1Cl |
| 103 | 7.7 | > 1000 | 13 | – | – | Clc1cccc(N2CCN(CCCCn3cc(-c4ccc5ccccc5c4)nn3)CC2)c1Cl |
| 15100 | 55.8 | > 7000 | 270 | – | – | OC(CCn1cc(-c2ccc(-c3ccccc3)cc2)nn1)CN1CCN(c2cccc(Cl)c2Cl)CC1 (racemic) |
| 1210 | 173 | > 3000 | 7 | – | – | COc1ccccc1N1CCN(CC(O)CCn2cc(-c3ccccc3)nn2)CC1 (racemic) |
| 189 | 40.7 | > 2000 | 4.6 | – | – | COc1ccccc1N1CCN(CC(O)CCn2cc(-c3ccc4ccccc4c3)nn2)CC1 (racemic) |
| 789 | 33.6 | – | 23 | 27 | 44 | COc1ccccc1N1CCN(CC(O)CCn2cc(-c3ccc4[nH]ccc4c3)nn2)CC1 (racemic) |
| 53.6 | 5.42 | 486 | 10 | – | – | COc1ccccc1N1CCN(CCCCc2cn(-c3ccccc3)nn2)CC1 |

| Structure (SMILES) | Ki [1] [nM] | Ki [2] [nM] | Ki [3] [nM] | Ratio Ki [4] | remaining at 1 h, 1 µM [5] [%] | remaining at 0.5 h, 1 µM [6] [%] |
| --- | --- | --- | --- | --- | --- | --- |
| O=C(NCCC(O)CN1CCN(c2cccc(Cl)c2Cl)CC1)c1cnc2ccccc2c1 (stereo unspecified) | 321 | 2.91 | – | 110 | 4 | – |
